The record followed here is ChEMBL document CHEMBL2203264, “Optimization of imidazo[4,5-b]pyridine-based kinase inhibitors: identification of a dual FLT3/Aurora kinase inhibitor as an orally bioavailable preclinical development candidate for the treatment of acute myeloid leukemia” (J Med Chem, 2012).

What is called inhibition is the relative decrease from the control value, in per cent. In general, IC50 refers to the midpoint of a concentration-inhibition curve. What is called GI50 is the concentration giving 50% growth inhibition. Read a high GI50 as lower sensitivity of the cells.

The target of one data set is hERG (KCNH2) (Homo sapiens, UniProt Q12809). In words: Inhibition of human ERG at 10 uM by cell-based electrophysiology assay.
Chain of hERG (KCNH2) (Q12809 whole entry): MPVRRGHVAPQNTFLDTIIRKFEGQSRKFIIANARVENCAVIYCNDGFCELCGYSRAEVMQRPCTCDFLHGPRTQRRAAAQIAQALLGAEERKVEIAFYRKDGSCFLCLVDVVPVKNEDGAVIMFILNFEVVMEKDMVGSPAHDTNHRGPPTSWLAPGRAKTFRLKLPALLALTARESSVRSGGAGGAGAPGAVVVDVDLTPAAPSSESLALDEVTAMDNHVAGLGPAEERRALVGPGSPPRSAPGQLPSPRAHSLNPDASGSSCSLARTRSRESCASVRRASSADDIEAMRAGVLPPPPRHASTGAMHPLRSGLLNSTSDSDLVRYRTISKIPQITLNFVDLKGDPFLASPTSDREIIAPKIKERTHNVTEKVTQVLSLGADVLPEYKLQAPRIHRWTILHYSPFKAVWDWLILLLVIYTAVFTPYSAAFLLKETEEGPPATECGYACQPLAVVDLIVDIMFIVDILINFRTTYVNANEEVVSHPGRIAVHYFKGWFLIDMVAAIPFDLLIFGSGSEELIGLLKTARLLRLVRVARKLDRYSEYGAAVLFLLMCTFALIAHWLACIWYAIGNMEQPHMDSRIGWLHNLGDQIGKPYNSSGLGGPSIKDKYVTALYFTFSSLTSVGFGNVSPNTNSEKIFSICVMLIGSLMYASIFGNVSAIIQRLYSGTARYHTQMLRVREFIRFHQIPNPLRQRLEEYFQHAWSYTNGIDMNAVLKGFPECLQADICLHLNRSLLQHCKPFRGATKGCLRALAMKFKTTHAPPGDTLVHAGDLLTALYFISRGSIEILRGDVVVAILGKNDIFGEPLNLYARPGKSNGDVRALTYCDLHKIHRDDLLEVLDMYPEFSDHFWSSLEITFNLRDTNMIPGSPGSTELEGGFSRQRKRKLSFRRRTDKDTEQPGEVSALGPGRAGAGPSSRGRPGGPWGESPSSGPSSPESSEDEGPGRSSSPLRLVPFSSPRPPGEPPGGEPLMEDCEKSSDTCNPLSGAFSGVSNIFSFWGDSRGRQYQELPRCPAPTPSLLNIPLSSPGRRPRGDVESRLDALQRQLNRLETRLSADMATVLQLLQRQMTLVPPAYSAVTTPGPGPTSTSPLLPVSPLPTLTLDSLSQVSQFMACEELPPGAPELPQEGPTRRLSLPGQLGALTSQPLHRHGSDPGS
A short description of data set [1]: Metabolic stability in human liver microsomes assessed as parent compound metabolism after 30 mins by LC-MS analysis. It is filed as ADME, Microsome. Particulars: read-out: Drug metabolism. The procedure, abridged: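 Test compound at 10 μM with pooled mixed-gender human liver microsomes (1 mg/mL protein), NADPH 1 mM, UDPGA 2.5 mM and MgCl2 3 mM in 10 mM PBS at 37 °C for 0 and 30 min. Controls omit NADPH/UDPGA. Compound remaining measured by LC–MS; reported as percent of parent metabolized at 30 min.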

Data set [2] can be described thus: Metabolic stability in mouse liver microsomes assessed as parent compound metabolism after 30 mins by LC-MS analysis. It is filed as ADME, Microsome. As to conditions: read-out: Drug metabolism. In a few lines: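 Male CD1 mouse liver microsomes (1 mg/mL protein) incubated with 10 μM compound plus NADPH 1 mM, UDPGA 2.5 mM and MgCl2 3 mM in 10 mM PBS at 37 °C for 0 and 30 min. NADPH/UDPGA-free controls included. LC–MS quantitation of remaining compound; reported as percent parent metabolized after 30 min.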
Background: Microsomes from liver hold many membrane-bound enzymes, among them those of drug oxidation.

The target of another data set is T1, Aurora kinase A (Homo sapiens, UniProt O14965).
T1 sequence (O14965 whole entry): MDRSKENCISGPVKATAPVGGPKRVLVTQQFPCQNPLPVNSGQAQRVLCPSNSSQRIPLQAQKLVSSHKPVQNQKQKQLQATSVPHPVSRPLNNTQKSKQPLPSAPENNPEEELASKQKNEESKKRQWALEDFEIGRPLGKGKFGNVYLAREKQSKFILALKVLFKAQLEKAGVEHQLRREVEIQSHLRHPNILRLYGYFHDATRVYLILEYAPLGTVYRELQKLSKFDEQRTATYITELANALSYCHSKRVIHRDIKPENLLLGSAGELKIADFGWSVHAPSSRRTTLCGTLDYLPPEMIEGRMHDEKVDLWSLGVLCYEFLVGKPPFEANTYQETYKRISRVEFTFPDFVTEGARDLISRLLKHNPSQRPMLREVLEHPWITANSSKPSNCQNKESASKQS
In words: Inhibition of GST-tagged human Aurora A kinase expressed in baculovirus system.

The next data set deals with SW-620. In words: cells. As to conditions: Homo sapiens, SW-620, 72 h.

In the case of `Cc1cc(CN2CCN(c3c(Cl)cnc4nc(-c5ccc(N6CCN(C)CC6)c(F)c5)[nH]c34)CC2)no1`, 10 µM produced 37% inhibition at hERG (KCNH2). Moreover, the metabolised at 0.5 h in data set [1] was determined as 68%; in data set [2], 20%. Moreover, on Aurora kinase A, the IC50 was determined as 0.011 µM. The GI50 in the data set with SW-620 amounted to 0.38 µM.
Turning to `COCCN1CCN(c2ccc(-c3nc4ncc(Br)c(N5CCN(Cc6cc(C)on6)CC5)c4[nH]3)cc2)CC1`, 10 µM produced 54% inhibition against hERG (KCNH2). Further, the metabolised at 0.5 h was found to be 69% in data set [1] and 66% in data set [2]. Moreover, the IC50 at Aurora kinase A turned out to be 0.012 µM. For the same molecule, the GI50 with SW-620 was 1 µM.
At hERG (KCNH2), `CC(=O)N1CCN(c2ccc(-c3nc4ncc(Br)c(N5CCN(Cc6cc(C)on6)CC5)c4[nH]3)cc2)CC1` returned an inhibition at 10 µM of 92%. Further, the metabolised at 0.5 h in data set [1] came to 94%; in data set [2], 25%. The molecule also came in with an IC50 on Aurora kinase A of 0.009 µM. In the data set with SW-620, this molecule came in with a GI50 of 0.758 µM.
At hERG (KCNH2), `Cc1cc(CN2CCN(c3c(Cl)cnc4nc(-c5cccc(CN6CCOCC6)c5)[nH]c34)CC2)no1` had an inhibition at 10 µM of 15%. In addition, the values for the metabolised at 0.5 h in data set [1] and in data set [2] were 71% and 69%, respectively. At Aurora kinase A, this molecule registered an IC50 of 0.047 µM. Moreover, the concentration for 50% growth inhibition (GI50) in the data set on SW-620 was found to be 0.113 µM.
For `Cc1nn(C)cc1-c1nc2ncc(Cl)c(N3CCN(Cc4cnccn4)CC3)c2[nH]1` the same measures were 23%, 76%, 99%, 0.027 µM and 1.09 µM.
For `Cc1cc(CN2CCN(c3c(Cl)cnc4[nH]c(-c5cnn(CC(F)F)c5)nc34)CC2)no1` the same measures were 82%, 0%, 12%, 0.045 µM and 1.6 µM.
Molecule `Cc1nn(C)cc1-c1nc2c(N3CCN(Cc4ncn(C)n4)CC3)c(Cl)cnc2[nH]1` displayed an inhibition at 10 µM at hERG (KCNH2) of 14%. Moreover, the metabolised at 0.5 h in data set [1] amounted to 24%; in data set [2] it was 97%. On Aurora kinase A, this molecule came in with an IC50 of 0.093 µM. This molecule yielded a 50% growth inhibitory concentration (GI50) in the data set with SW-620 of 3.14 µM.
Take `Cc1cc(CN2CCN(c3c(Cl)cnc4[nH]c(-c5cccc(OCCN(C)C)c5)nc34)CC2)no1`: the inhibition at 10 µM against hERG (KCNH2) worked out at 88%. Also, the metabolised at 0.5 h in data set [1] amounted to 18%; in data set [2], 23%. At Aurora kinase A, this molecule gave an IC50 of 0.13 µM. Moreover, the GI50 with SW-620 turned out to be 0.85 µM.
